Assay results reported in ChEMBL document CHEMBL1138269, “Antimicrobial lexitropsins containing amide, amidine, and alkene linking groups” (J Med Chem, 2007).
≈ marks a conversion by molar mass, not a printed value. Blank lines part the entries; values can stand above or below the compound they belong to.

Key:
Type in all cases: functional
Staphylococcus aureus [1] = test: Antibacterial activity against methicillin-resistant Staphylococcus aureus clinical isolate 4
Procedure, shortened: (§1)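 Broth microdilution MIC against clinical S. aureus isolates (incl. MRSA), run per NCCLS guidelines in 96-well plates. Test sample dissolved in sterile water to a 200 µg mL-1 working concentration, then doubling dilutions in Mueller-Hinton broth. Incubated at 37 °C, growth read visually plus resazurin indicator. MIC reported in µg/mL.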

Staphylococcus aureus [2] = test: Antibacterial activity against methicillin-sensitive Staphylococcus aureus NCTC 6571; settings: Staphylococcus aureus, NCTC 6571; read-out: MIC
Procedure, shortened: (§2)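 Broth microdilution in Mueller-Hinton broth. Samples were dissolved in sterile water to 200 µg mL-1 as the working solution and doubling dilutions were made across rows. Plates were incubated at 37 °C and inspected visually, with resazurin added as growth indicator. MIC reported in µg mL-1.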

Staphylococcus aureus [3] = test: Antibacterial activity against methicillin-resistant Staphylococcus aureus clinical isolate 1; procedure, shortened: as §1
Staphylococcus aureus [4] = test: Antibacterial activity against methicillin-resistant Staphylococcus aureus clinical isolate 5; procedure, shortened: as §1
Enterococcus faecalis = test: Antibacterial activity against Streptococcus faecalis NCTC 775; settings: Enterococcus faecalis, NCTC 775; read-out: MIC; procedure, shortened: as §2
Aspergillus niger = test: Antifungal activity against Aspergillus niger IMI 149007
Procedure, shortened: (§3)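 Antifungal microdilution in Sabouraud broth. Test sample at 200 µg mL-1 working solution in sterile water was serially doubled down successive rows. Incubation was at 25 °C, followed by visual growth check and addition of resazurin indicator. Read-out is MIC in µg mL-1.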

Staphylococcus aureus [5] = test: Antibacterial activity against methicillin-resistant Staphylococcus aureus clinical isolate 2; procedure, shortened: as §1
Staphylococcus aureus [6] = test: Antibacterial activity against methicillin-resistant Staphylococcus aureus clinical isolate 3; procedure, shortened: as §1
Candida albicans = test: Antifungal activity against Candida albicans NCPF 3179; settings: Candida albicans; read-out: MIC; procedure, shortened: as §3
[7] = system: Mycolicibacterium fortuitum; test: Antibacterial activity against Mycobacterium fortuitum NCTC 10394; procedure, shortened: as §2

SMILES: COc1cccc(/C=C/c2ccc(C(=O)Nc3cc(C(=O)Nc4cc(C(=O)NCCCN(C)C)n(C)c4)n(C)c3)cc2)c1
MIC (Staphylococcus aureus [1]): 6.25 µg/mL (≈ 10.7 µM) | MIC (Staphylococcus aureus [2]): 6 µg/mL (≈ 10.3 µM) | MIC (Staphylococcus aureus [3]): 6.25 µg/mL (≈ 10.7 µM) | MIC (Staphylococcus aureus [4]): 6.25 µg/mL (≈ 10.7 µM) | MIC (Enterococcus faecalis): > 50 µg/mL | MIC (Aspergillus niger): 50 µg/mL (≈ 85.8 µM) | MIC (Staphylococcus aureus [5]): 6.25 µg/mL (≈ 10.7 µM) | MIC (Staphylococcus aureus [6]): 6.25 µg/mL (≈ 10.7 µM) | MIC (Candida albicans): > 50 µg/mL | MIC [7]: > 50 µg/mL

SMILES: CC(C)c1sc(NC(=O)c2cc(NC(=O)c3cc(NC(=O)c4ccc5c(c4)OCO5)cn3C)cn2C)nc1C(=O)NCCCN(C)C
MIC (Staphylococcus aureus [1]): 64 µg/mL (≈ 96.6 µM) | MIC (Staphylococcus aureus [2]): 13 µg/mL (≈ 19.6 µM) | MIC (Staphylococcus aureus [3]): 8 µg/mL (≈ 12.1 µM) | MIC (Staphylococcus aureus [4]): 64 µg/mL (≈ 96.6 µM) | MIC (Enterococcus faecalis): 25 µg/mL (≈ 37.7 µM) | MIC (Aspergillus niger): > 50 µg/mL | MIC (Staphylococcus aureus [5]): 64 µg/mL (≈ 96.6 µM) | MIC (Staphylococcus aureus [6]): 64 µg/mL (≈ 96.6 µM) | MIC (Candida albicans): > 50 µg/mL | MIC [7]: > 50 µg/mL

SMILES: COc1ccc(/C=C/c2ccc3cc(C(=O)Nc4cc(C(=O)Nc5cc(C(=O)NCCN6CCOCC6)n(C)c5)n(C)c4)ccc3n2)cc1
MIC (Staphylococcus aureus [1]): > 64 µg/mL | MIC (Staphylococcus aureus [2]): > 50 µg/mL | MIC (Staphylococcus aureus [3]): 4 µg/mL (≈ 6.04 µM) | MIC (Staphylococcus aureus [4]): > 64 µg/mL | MIC (Enterococcus faecalis): 25 µg/mL (≈ 37.8 µM) | MIC (Aspergillus niger): 50 µg/mL (≈ 75.6 µM) | MIC (Staphylococcus aureus [5]): > 64 µg/mL | MIC (Staphylococcus aureus [6]): > 64 µg/mL | MIC (Candida albicans): > 50 µg/mL | MIC [7]: > 50 µg/mL

SMILES: CN(C)CCCn1cnc(NC(=O)c2cc(NC(=O)c3cc(NC(=O)c4cc5ccccc5cn4)cn3C)cn2C)c1
MIC (Staphylococcus aureus [2]): > 50 µg/mL | MIC (Enterococcus faecalis): > 50 µg/mL | MIC (Aspergillus niger): > 50 µg/mL | MIC (Candida albicans): > 50 µg/mL | MIC [7]: > 50 µg/mL

SMILES: CC(C)CCc1sc(NC(=O)c2cc(NC(=O)c3ccc(/C=C/c4ccc5ccccc5n4)cc3)cn2C)nc1C(=O)NCCN1CCOCC1
MIC (Staphylococcus aureus [2]): > 50 µg/mL | MIC (Enterococcus faecalis): > 50 µg/mL | MIC (Aspergillus niger): > 50 µg/mL | MIC (Candida albicans): > 50 µg/mL | MIC [7]: > 50 µg/mL

SMILES: COc1ccc(C(=O)Nc2cc(C(=O)Nc3cc(C(=O)Nc4cn(CCCN(C)C)cn4)n(C)c3)n(C)c2)cc1
MIC (Staphylococcus aureus [2]): > 50 µg/mL | MIC (Enterococcus faecalis): > 50 µg/mL | MIC (Aspergillus niger): > 50 µg/mL | MIC (Candida albicans): > 50 µg/mL | MIC [7]: > 50 µg/mL

SMILES: Cn1cc(NC(=O)c2cc(NC(=O)c3ccc(NC(=O)c4cnc5ccccc5c4)cc3)cn2C)cc1C(=O)NCCN1CCOCC1
MIC (Staphylococcus aureus [2]): > 50 µg/mL | MIC (Enterococcus faecalis): > 50 µg/mL | MIC (Aspergillus niger): > 50 µg/mL | MIC (Candida albicans): > 50 µg/mL | MIC [7]: > 50 µg/mL

SMILES: CC(C)c1sc(NC(=O)c2cc(NC(=O)c3cc(NC(=O)c4cc5ccccc5cn4)cn3C)cn2C)nc1C(=O)NCCN1CCOCC1
MIC (Staphylococcus aureus [2]): > 50 µg/mL | MIC (Enterococcus faecalis): > 50 µg/mL | MIC (Aspergillus niger): > 50 µg/mL | MIC (Candida albicans): > 50 µg/mL | MIC [7]: > 50 µg/mL

SMILES: COc1cccc(C(=O)Nc2cc(C(=O)Nc3cc(C(=O)Nc4cn(CCCN(C)C)cn4)n(C)c3)n(C)c2)c1
MIC (Staphylococcus aureus [2]): > 50 µg/mL | MIC (Enterococcus faecalis): > 50 µg/mL | MIC (Aspergillus niger): > 50 µg/mL | MIC (Candida albicans): > 50 µg/mL | MIC [7]: > 50 µg/mL

SMILES: COc1cccc(C(=N)Nc2cc(C(=O)Nc3cc(C(=O)Nc4cn(CCCN(C)C)cn4)n(C)c3)n(C)c2)c1
MIC (Staphylococcus aureus [2]): > 50 µg/mL | MIC (Enterococcus faecalis): > 50 µg/mL | MIC (Aspergillus niger): > 50 µg/mL | MIC (Candida albicans): > 50 µg/mL | MIC [7]: > 50 µg/mL

SMILES: CN(C)CCCNC(=O)c1cc(NC(=O)c2cc(NC(=O)c3cc(NC(=N)c4ccccc4)cn3C)cn2C)cn1C
MIC (Staphylococcus aureus [2]): 50 µg/mL (≈ 87.5 µM) | MIC (Enterococcus faecalis): > 50 µg/mL | MIC (Aspergillus niger): 50 µg/mL (≈ 87.5 µM) | MIC (Candida albicans): > 50 µg/mL | MIC [7]: > 50 µg/mL

Continued by falling MIC (Staphylococcus aureus [2]), values first:

MIC (Staphylococcus aureus [2]): 50 µg/mL (≈ 93 µM) | MIC (Enterococcus faecalis): > 50 µg/mL | MIC (Aspergillus niger): 50 µg/mL (≈ 93 µM) | MIC (Candida albicans): > 50 µg/mL | MIC [7]: > 50 µg/mL
SMILES: CC(=N)Nc1cc(C(=O)Nc2cc(C(=O)Nc3cc(C(=O)NCCN4CCOCC4)n(C)c3)n(C)c2)n(C)c1

MIC (Staphylococcus aureus [2]): 50 µg/mL (≈ 74.6 µM) | MIC (Enterococcus faecalis): 50 µg/mL (≈ 74.6 µM) | MIC (Aspergillus niger): > 50 µg/mL | MIC (Candida albicans): 50 µg/mL (≈ 74.6 µM) | MIC [7]: 50 µg/mL (≈ 74.6 µM)
SMILES: CC(C)c1sc(NC(=O)c2cc(NC(=O)c3cc(NC(=O)c4cc5ccccc5cn4)cn3C)cn2C)nc1C(=O)NCCCN(C)C

MIC (Staphylococcus aureus [2]): 50 µg/mL (≈ 83.4 µM) | MIC (Enterococcus faecalis): > 50 µg/mL | MIC (Aspergillus niger): > 50 µg/mL | MIC (Candida albicans): > 50 µg/mL | MIC [7]: > 50 µg/mL
SMILES: CC(C)n1cc(NC(=O)c2cc(NC(=N)c3ccccc3)cn2C)cc1C(=O)Nc1cc(C(=O)NCCCN(C)C)n(C)c1

MIC (Staphylococcus aureus [2]): 25 µg/mL (≈ 42.9 µM) | MIC (Enterococcus faecalis): 25 µg/mL (≈ 42.9 µM) | MIC (Aspergillus niger): > 50 µg/mL | MIC (Candida albicans): > 50 µg/mL | MIC [7]: > 50 µg/mL
SMILES: COc1cccc(/C=C/c2cccc(C(=O)Nc3cc(C(=O)Nc4cc(C(=O)NCCCN(C)C)n(C)c4)n(C)c3)c2)c1

MIC (Staphylococcus aureus [2]): 13 µg/mL (≈ 24.2 µM) | MIC (Enterococcus faecalis): 50 µg/mL (≈ 93 µM) | MIC (Aspergillus niger): 50 µg/mL (≈ 93 µM) | MIC (Candida albicans): > 50 µg/mL | MIC [7]: > 50 µg/mL
SMILES: CC(=N)Nc1cc(C(=O)Nc2cc(C(=O)Nc3cc(C(=O)NCCCN(C)C)n(C)c3)n(C(C)C)c2)n(C)c1

MIC (Staphylococcus aureus [2]): 13 µg/mL (≈ 25.5 µM) | MIC (Enterococcus faecalis): 50 µg/mL (≈ 98.1 µM) | MIC (Aspergillus niger): 50 µg/mL (≈ 98.1 µM) | MIC (Candida albicans): > 50 µg/mL | MIC [7]: > 50 µg/mL
SMILES: CC(=N)Nc1cc(C(=O)Nc2cc(C(=O)Nc3cc(C(=O)NCCCN(C)C)n(C)c3)n(C)c2)n(C)c1

MIC (Staphylococcus aureus [2]): 3 µg/mL (≈ 4.44 µM) | MIC (Enterococcus faecalis): 13 µg/mL (≈ 19.2 µM) | MIC (Aspergillus niger): > 50 µg/mL | MIC (Candida albicans): > 50 µg/mL | MIC [7]: > 50 µg/mL
SMILES: COc1cccc(C(=N)Nc2cc(C(=O)Nc3cc(C(=O)Nc4nc(C(=O)NCCCN(C)C)c(CCC(C)C)s4)n(C)c3)n(C)c2)c1
